# Experimental data as given in PubChem BioAssay AID623895 (Broad Institute, 2012).
# The source made the active and inactive calls.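 The calls were made as follows: active = compounds with an ATP-loss curve whose half-maximal dose stays within twice the top dose, in every run; inconclusive = mixed run calls, weak flat effects or poor fits; inactive = the rest, including opposite-direction effects.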
# Assay: cytotoxicity in ldlA[mSR-BI] CHO cells, dose response, cytotoxicity control for SR-BI HDL uptake inhibitor project, cell-based, 24 h, ATP luminescence, dry powder, set 6 (AID 623895)
# Settings: ldlA[mSR-BI] CHO cells viability, ATP luminescence, 24 h; at 35 µM (top of the series)
# Summary of the method: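 material = ldlA[mSR-BI] cells | dosing = Eight-point compound dose series | incubation = 24 h at 37 °C, read after 10 min | signal = ATP luminescence (Cell Titer Glo) | read-out basis = viability IC50 from dose-response fit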
row,SMILES,"activity change, negative = cytotoxicity"
1,CC(C)NC(=O)Nc1ccc2c(c1)C(=O)N([C@H](C)CO)C[C@@H](C)[C@H](CN(C)S(=O)(=O)c1ccc(Cl)cc1)O2,3.09% (inactive)
2,CNC[C@@H]1OCCCC[C@@H](C)Oc2ccc(NS(=O)(=O)c3ccc(Cl)cc3)cc2C(=O)N([C@H](C)CO)C[C@H]1C,-5.46% (inactive)
3,C[C@@H]1CN([C@H](C)CO)C(=O)c2cc(N(C)C)ccc2O[C@H]1CN(C)S(=O)(=O)c1ccc(Cl)cc1,-23.7% (inactive)
4,O=C(C[C@H]1CC[C@H](NC(=O)CC2CC2)[C@@H](CO)O1)NCc1ccc(Cl)cc1,-5.27% (inactive)
5,C[C@@H]1CN([C@H](C)CO)C(=O)c2cc(NC(=O)CCC(F)(F)F)ccc2O[C@H]1CN(C)S(=O)(=O)c1ccc(Cl)cc1,-19.4% (inactive)
6,C[C@@H]1CN([C@H](C)CO)C(=O)Cc2cc(NC(=O)Cc3cn(C)c4ccccc34)ccc2O[C@H]1CN(C)S(=O)(=O)c1ccc(F)cc1,-0.321% (inactive)
7,C[C@@H]1CN([C@@H](C)CO)C(=O)Cc2cc(NS(=O)(=O)c3cn(C)cn3)ccc2O[C@@H]1CN(C)Cc1ccc(Cl)c(Cl)c1,-6.37% (inactive)
8,C[C@@H]1CN([C@H](C)CO)C(=O)c2cc(NC(=O)Cc3cn(C)c4ccccc34)ccc2O[C@H]1CN(C)S(=O)(=O)c1ccc(F)cc1,-29.1% (inactive)
9,C[C@@H]1CN([C@@H](C)CO)C(=O)Cc2cc(NS(=O)(=O)c3cn(C)cn3)ccc2O[C@H]1CN(C)Cc1ccc(Cl)c(Cl)c1,3.09% (inactive)
10,C[C@@H]1CN([C@H](C)CO)C(=O)c2cc(NC(=O)Cc3cn(C)c4ccccc34)ccc2O[C@H]1CN(C)C(=O)Nc1ccc2c(c1)OCO2,7.49% (inactive)
11,C[C@@H]1CN([C@H](C)CO)C(=O)c2cc(NC(=O)c3ccncc3)ccc2O[C@H]1CN(C)S(=O)(=O)c1ccc(Cl)cc1,4.97% (inactive)
12,C[C@@H]1CN([C@H](C)CO)C(=O)c2cc(NC(=O)Cc3cn(C)c4ccccc34)ccc2O[C@H]1CN(C)S(C)(=O)=O,-4.79% (inactive)
13,C[C@@H]1CN([C@H](C)CO)C(=O)c2cc(NC(=O)Cc3cn(C)c4ccccc34)ccc2O[C@H]1CN(C)Cc1ccccc1,-31.2% (inactive)
14,C[C@@H]1CN([C@H](C)CO)C(=O)c2cc(NC(=O)Cc3cn(C)c4ccccc34)ccc2O[C@H]1CN(C)C(=O)Nc1ccccc1,-12.4% (inactive)
15,C[C@@H]1CN([C@H](C)CO)C(=O)c2cc(NC(=O)C3CCOCC3)ccc2O[C@H]1CN(C)S(=O)(=O)c1ccc(Cl)cc1,-5.21% (inactive)
16,C[C@@H]1CN([C@H](C)CO)C(=O)c2cc(NC(=O)Nc3cccc4ccccc34)ccc2O[C@H]1CN(C)S(=O)(=O)c1ccc(Cl)cc1,-10.4% (inactive)
17,C[C@H]1CN([C@@H](C)CO)C(=O)c2cc(NC(=O)Cc3cn(C)c4ccccc34)ccc2O[C@@H]1CN(C)S(=O)(=O)c1ccc(Cl)cc1,-20.1% (inactive)
18,C[C@@H]1CN([C@H](C)CO)C(=O)c2cc(NS(=O)(=O)c3ccccc3)ccc2O[C@H]1CN(C)S(=O)(=O)c1ccc(Cl)cc1,-8.14% (inactive)
19,C[C@@H]1CN([C@H](C)CO)C(=O)c2cc(NS(C)(=O)=O)ccc2O[C@H]1CN(C)S(=O)(=O)c1ccc(Cl)cc1,-14.8% (inactive)
20,C[C@@H]1CN([C@H](C)CO)C(=O)c2cc(NC(=O)CCCN(C)C)ccc2O[C@H]1CN(C)S(=O)(=O)c1ccc(Cl)cc1,15.7% (inactive)
21,COc1ccc(CN(C)C[C@@H]2Oc3ccc(NC(=O)Cc4cn(C)c5ccccc45)cc3C(=O)N([C@H](C)CO)C[C@H]2C)cc1,-17.6% (inactive)
22,C[C@@H]1CN([C@H](C)CO)C(=O)c2cc(NC(=O)Cc3cn(C)c4ccccc34)ccc2O[C@H]1CN(C)Cc1ccncc1,-16.9% (inactive)
